PubChem BioAssay
Values joined by “and” are separate entries in the source; they are usually repeats but may differ in a detail not shown here. Equal values may be shown once. Active and inactive are the calls of the source.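 Rule for the calls, unless noted: active = viability at or below 30% in both replicate assays; inconclusive = viability at or below 30% in just one of the two assays; inactive = the rest.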

Assays:
[1] = SK-BR-3 cell growth inhibitors, pilot screen, 24 h, human (AID 572;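 active = viability at or below 10% of carrier control in both of two separate runs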;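 note: compound exposure lasted between 18 and 24 h rather than exactly 24 h; 100% = carrier-treated control wells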); details: SK-BR-3 viability, CellTiter-Glo luminescence, at 10 µM, stronger effect = lower value
[2] = HUVEC growth inhibition – cell-based, human, primary screen (AID 575); details: HUVEC proliferation, CellTiter-Glo luminescence, 72 h; at 10 µM; stronger effect = lower value;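 note: 100% = median of untreated cell wells with 0.1% DMSO on each plate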
Summary of the method: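 Test system: HUVEC primary cells. Quantity: 1250 endothelial cells in each well. Dosing: single-point 10 µM, DMSO 0.1% final. Incubation: 72 h treatment at 37 °C. Measured by: CTG luminescence. Control set: DMSO cell controls and MePR drug controls. Plate: collagen-coated 384-well format.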

[3] = growth inhibitors of H69AR lung tumor, primary screen, human, duplicate replicates (AID 580;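 active = viability at or under a set limit in both replicates, limit being median viability minus 3 SD, cut at about 48% in these data, passing the limit was not always enough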;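 note: 100% = mean luminescence of untreated wells and 0% = no signal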); details: H69AR lung tumor cells viability, ATP luminescence, 72 h; at 10 µM; stronger effect = lower value
[4] = reversal of MRP1-mediated doxorubicin resistance, pilot screen, H69AR cells, doxorubicin co-treatment (AID 601;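 active = viability loss from added drug above about 55%, and viability with drug at most 40%, in both replicates, limit read from the data, passing the limit was not always enough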); details: CellTiter-Glo, 72 h, at 10 µM; for differential viability (reversal): stronger effect = higher value
[5] = 384-well plate pilot, post-Golgi transport modulator project, inhibition of yeast transport mutant growth (AID 636; in the data active = inhibition above about 31%); details: absorbance 615 nm, about 18 h, stronger effect = higher value
[6] = growth suppression of yeast trafficking mutant, preliminary HTS, modulators of trafficking downstream of Golgi apparatus project, 1536-format plate, OD 615 nm (AID 637; in the data active = inhibition above about 30%); details: yeast transport mutant growth, absorbance 615 nm, 18 h; stronger effect = higher value
[7] = H69AR cells + 2 uM doxorubicin, measured here: viability with 2 uM doxorubicin, stronger effect = lower value
[8] = H69AR cells, compound alone cytotoxicity

SMILES | viability [1] | viability [2] | viability [3] | differential viability (reversal) ([4]; H69AR cells + 2 uM doxorubicin) | viability [4, 7] | viability [4, 8] | inhibition [5] | inhibition [6]
CC(C)[N+]1(C)[C@@H]2CC[C@H]1CC(OC(=O)C(CO)c1ccccc1)C2 (stereo partly specified) | 113% (inactive) | 96% (inactive) | 100% (inactive) | 9.31% (inactive) | 90.9% | 100% | -6.36% (inactive) | -2.83% (inactive)
CCOC(=O)Cc1csc(/C(=N/O)C(N)=O)n1 | 94% (inactive) | 94.7% (inactive) | 92.6% (inactive) | -4.43% (inactive) | 97.1% | 92.6% | -1.82% (inactive) | -5.41% (inactive)
COCCNC(=S)c1ccc(OC)cc1 | 118% (inactive) | 112% (inactive) | 86% (inactive) | 8.94% (inactive) | 77.1% | 86% | -8.27% (inactive) | 5.27% (inactive)
O=C(NCC1CCCO1)C1CCC(CNS(=O)(=O)c2ccccc2)CC1 (stereo unspecified) | 101% (inactive) | 81.6% (inactive) | 90.3% (inactive) | 5.42% (inactive) | 84.8% | 90.3% | 1.95% (inactive) | -1.31% (inactive)
Cc1cc(=O)n2nc(N3CCC(C(=O)N4CCN(Cc5ccccc5)CC4)CC3)sc2n1 | 97% (inactive) | 108% (inactive) | 91.1% (inactive) | 7.01% (inactive) | 84.1% | 91.1% | -3.24% (inactive) | -1.27% (inactive)
CCn1c(SCC(=O)N2CCN(c3ccc(Cl)cc3)CC2)nc2ccccc2c1=O | 96% (inactive) | 77.2% (inactive) | 78.6% (inactive) | -12.9% (inactive) | 91.5% | 78.6% | 5.89% (inactive) | 25.5% (inactive)
O=C(Nc1ccc(Cl)c(C(F)(F)F)c1)N1CCCC(O)C1 (stereo unspecified) | 98% (inactive) | 107% (inactive) | 105% (inactive) | 20.9% (inactive) | 83.6% | 105% | -0.78% (inactive) | -6.23% (inactive)
N#Cc1c(NCc2ccccc2)ccnc1NCc1cccnc1 | 78% (inactive) | 59.2% (inactive) | 98.6% (inactive) | 4.3% (inactive) | 94.3% | 98.6% | -6.08% (inactive) | -0.55% (inactive)
Cc1ccc(N(CC(O)CN2CCCC2)S(=O)(=O)c2ccc(C)cc2)cc1 (stereo unspecified) | 132% (inactive) | 103% (inactive) | 86.9% (inactive) | -1.29% (inactive) | 88.2% | 86.9% | -5.21% (inactive) | -1.94% (inactive)
CCOC(=O)c1cccc(NC(=O)CSc2nnc(-c3cccnc3)n2C)c1 | 99% (inactive) | 107% (inactive) | 98.3% (inactive) | 5.64% (inactive) | 92.7% | 98.3% | -3.38% (inactive) | -0.73% (inactive)
COc1ccc(C2C(C(=O)c3sc(C)nc3C)=C(O)C(=O)N2CCN(C)C)cc1 (stereo unspecified) | 106% (inactive) | 106% (inactive) | 93.1% (inactive) | 12.4% (inactive) | 80.7% | 93.1% | -8% (inactive) | 4.36% (inactive)
Cc1cc(NC(=O)CSc2nc(C3CCCCC3)nc3ccccc23)no1 | 101% (inactive) | 99.8% (inactive) | 80% (inactive) | 16.2% (inactive) | 63.9% | 80% | -0.8% (inactive) | -2% (inactive)
O=C(CCC1COc2ccccc2O1)NCC1COc2ccccc2O1 (stereo unspecified) | 125% (inactive) | 103% (inactive) | 87.8% (inactive) | 4.35% (inactive) | 83.4% | 87.8% | -6.3% (inactive) | 4.68% (inactive)
Cc1cc(Cl)c(S(=O)(=O)Nc2ccc3c(c2)OCCO3)cc1OCC(N)=O | 78% (inactive) | 107% (inactive) | 97.2% (inactive) | 11.7% (inactive) | 85.5% | 97.2% | 0.27% (inactive) | 4.84% (inactive)
CC(NCCc1ccc(O)cc1)C(O)c1ccc(O)cc1 (stereo unspecified) | 99% (inactive) | 101% (inactive) | 99.4% (inactive) | 7.11% (inactive) | 92.3% | 99.4% | -2.73% (inactive) | 0.67% (inactive)
CC(C)(C)NC(=O)CN(C(=O)C1CSC(=O)C1)c1ccc2c(c1)OCCO2 (stereo unspecified) | 92% (inactive) | 112% (inactive) | 91.5% (inactive) | -1.13% (inactive) | 92.6% | 91.5% | 0.95% (inactive) | -4.55% (inactive)
CCOC(=O)c1ccc(NC(=O)CCc2nc(-c3ccc(C)cc3)no2)cc1 | 85% (inactive) | 38% (inactive) | 94.3% (inactive) | 5.47% (inactive) | 88.8% | 94.3% | -3.29% (inactive) | 3.93% (inactive)
C[C@]12C=CC(=O)C=C1CC[C@@H]1[C@@H]2[C@@H](O)C[C@@]2(C)[C@H]1CC[C@]2(O)C(=O)COC(=O)CCC(=O)O | 112% (inactive) | 80.3% (inactive) | 84.4% (inactive) | 2.96% (inactive) | 81.4% | 84.4% | 1.95% (inactive) | 1.33% (inactive)
CCCN1Cc2cccc(C(=O)NC3CCCC3)c2C1=O | 111% (inactive) | 91.5% (inactive) | 87.9% (inactive) | 5.09% (inactive) | 82.8% | 87.9% | -7.47% (inactive) | 6.36% (inactive)

SMILES | viability [1] | viability [2] | viability [3] | differential viability (reversal) ([4]; H69AR cells + 2 uM doxorubicin) | viability [4, 7] | viability [4, 8] | inhibition [5] | inhibition [6]
COc1cccc(-c2csc(N3CCN(CC(=O)Nc4ccc5c(c4)OCO5)CC3)n2)c1 | 106% (inactive) | 78.9% (inactive) | 80.3% (inactive) | -1.21% (inactive) | 81.5% | 80.3% | -2.34% (inactive) | 0% (inactive)
CNc1nnc(-c2cccc(N(C)C)c2)s1 | 111% (inactive) | 95.9% (inactive) | 92% (inactive) | 7.45% (inactive) | 84.6% | 92% | -4.55% (inactive) | 7.38% (inactive)
O=C(NC1CC1)c1ccc(S(=O)(=O)NCC2CCCCC2)cc1 | 112% (inactive) | 79.4% (inactive) | 102% (inactive) | 5.06% (inactive) | 97% | 102% | -6.85% (inactive) | -0.32% (inactive)
Cc1ccc2nc3c(cc2c1)CN(Cc1ccco1)C(=NCC1CCCO1)S3 (stereo unspecified) | 100% (inactive) | 65.6% (inactive) | 7.64% (active) | -1.93% (inactive) | 9.57% | 7.64% | 9.33% (inactive) | -0.18% (inactive)
CCOC(=O)c1c(N)c(C#N)nn1-c1ccccc1C(=O)OC | 96% (inactive) | 109% (inactive) | 92.3% (inactive) | 6.05% (inactive) | 86.2% | 92.3% | -5.87% (inactive) | 0.73% (inactive)
CCN1C(=O)C(C(=O)Nc2ccc(OC)cc2)C2CC1(C)Oc1ccccc12 (stereo unspecified) | 80% (inactive) | 110% (inactive) | 86.4% (inactive) | -10% (inactive) | 96.4% | 86.4% | -8.51% (inactive) | -1.64% (inactive)
CCCCN1C[C@H](O)[C@@H](O)[C@H](O)[C@H]1CO | 123% (inactive) | 88.9% (inactive) | 96.5% (inactive) | -3.9% (inactive) | 100% | 96.5% | 1.82% (inactive) | 27% (inactive)
C=CCOC(=O)C1=C(C)NC(=O)NC1c1cn(-c2ccccc2)nc1-c1cccs1 (stereo unspecified) | 119% (inactive) | 81.9% (inactive) | 91% (inactive) | -3.71% (inactive) | 94.7% | 91% | -6.49% (inactive) | 1.09% (inactive)
Cc1sc2ncnc(Oc3ccc(-n4ccnc4)cc3)c2c1C | 88% (inactive) | 102% (inactive) | 87.2% (inactive) | -15.1% (inactive) | 102% | 87.2% | -8.77% (inactive) | 3.27% (inactive)
O=C(c1ccc(S(=O)(=O)N2CCC(c3nc4ccccc4s3)CC2)cc1)N1CCOCC1 | 97% (inactive) | 100% (inactive) | 71.4% (inactive) | -28.7% (inactive) | 100% | 71.4% | -5.34% (inactive) | 3.64% (inactive)
CN/C(=C/[N+](=O)[O-])NCCSCc1ccc(CN(C)C)o1 | 116% (inactive) | 87.7% (inactive) | 94.2% (inactive) | -0.85% (inactive) | 95% | 94.2% | -2.47% (inactive) | 4% (inactive)
CCN(C(=O)c1c(OC)cccc1OC)c1nnc(-c2cccnc2)s1 | 95% (inactive) | 87.7% (inactive) | 92.7% (inactive) | 1.89% (inactive) | 90.8% | 92.7% | -5.81% (inactive) | -7.82% (inactive)
NC(=O)C1CCN(C(=S)c2cccs2)CC1 | 77% (inactive) | 102% (inactive) | 96.1% (inactive) | 11.5% (inactive) | 84.7% | 96.1% | -8.49% (inactive) | 3.39% (inactive)
COP(C)(=O)c1c(C)nn(-c2ccccc2)c1C (stereo unspecified) | 122% (inactive) | 104% (inactive) | 96.3% (inactive) | 1.8% (inactive) | 94.5% | 96.3% | 0.39% (inactive) | 1.15% (inactive)
C=CCn1c(SCC(=O)NCC2CCCO2)nc2scc(-c3ccco3)c2c1=O (stereo unspecified) | 112% (inactive) | 88.2% (inactive) | 92.9% (inactive) | -1.34% (inactive) | 94.2% | 92.9% | -3.84% (inactive) | 2.58% (inactive)
COC(=O)c1cc(Br)c(=O)n(CCc2ccc(F)cc2)c1 | 78% (inactive) | 118% (inactive) | 100% (inactive) | 8.46% (inactive) | 92% | 100% | -5.27% (inactive) | 3.09% (inactive)
c1ccc(-c2ccc(-c3ccccn3)nn2)nc1 | 112% (inactive) | 55.3% (inactive) | 59.4% (inactive) | -10.1% (inactive) | 69.5% | 59.4% | -6.27% (inactive) | -0.63% (inactive)
CN(C)C(=O)Oc1cccc([N+](C)(C)C)c1 | 62% (inactive) and 92% (inactive) | 97.5% (inactive) and 92% (inactive) | 94.7% (inactive) and 120% (inactive) | -1.94% (inactive) and 17.4% (inactive) | 96.6% and 103% | 94.7% and 120% | -5.06% (inactive) and -2.21% (inactive) | -4% (inactive) and -5.83% (inactive)
